Reference: ChEMBL document CHEMBL1142201, “Tolerance to the glycopeptides vancomycin and teicoplanin in coagulase-negative staphylococci” (2007)

Columns and labels:
Assay type in all cases: functional
Staphylococcus [1] = experiment: Antibacterial activity against coagulase-negative Staphylococcus assessed as bacterial counts at 10 times MIC after 6 hrs
Summary of the method: (§1)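 CLSI time-kill in 50 ml Mueller-Hinton broth. Mean starting inoculum 5.6 log10 CFU/ml; vancomycin or teicoplanin at 10× MIC, with MIC from CLSI agar dilution. Counts taken just before and 6 and 24 h after antibiotic addition: samples diluted 10-fold to avoid carryover and plated in duplicate on prewarmed blood agar. Result given as Δlog CFU/ml; each strain run in duplicate.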

[2] = system: Staphylococcus lugdunensis; experiment: Reduction of vancomycin-tolerant Staphylococcus lugdunensis 111A53 isolate assessed as bacterial counts at 20 times MIC after 24 hrs by time-kill curve method
Summary of the method: (§2)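 CLSI time-kill in 50 ml Mueller-Hinton broth, mean starting inoculum 5.6 log10 CFU/ml. Vancomycin or teicoplanin at 5×, 10× or 20× the agar-dilution MIC. Viable counts taken before and 6 and 24 h after antibiotic addition; samples diluted 10-fold and plated in duplicate on prewarmed blood agar. Change reported as mean log CFU/ml.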

[3] = system: Staphylococcus lugdunensis; experiment: Reduction of teicoplanin-tolerant Staphylococcus lugdunensis 111A91 isolate assessed as bacterial counts at 5 times MIC after 6 hrs by time-kill curve method; summary of the method: as §2
[4] = system: Staphylococcus lugdunensis; experiment: Reduction of teicoplanin-tolerant Staphylococcus lugdunensis 111A91 isolate assessed as bacterial counts at 10 times MIC after 6 hrs by time-kill curve method; summary of the method: as §2
[5] = system: Staphylococcus lugdunensis; experiment: Reduction of teicoplanin-tolerant Staphylococcus lugdunensis 111A91 isolate assessed as bacterial counts at 20 times MIC after 6 hrs by time-kill curve method; summary of the method: as §2
[6] = system: Staphylococcus lugdunensis; experiment: Reduction of teicoplanin-tolerant Staphylococcus lugdunensis 111A91 isolate assessed as bacterial counts at 5 times MIC after 24 hrs by time-kill curve method; summary of the method: as §2
[7] = system: Staphylococcus lugdunensis; experiment: Reduction of teicoplanin-tolerant Staphylococcus lugdunensis 111A91 isolate assessed as bacterial counts at 10 times MIC after 24 hrs by time-kill curve method; summary of the method: as §2
[8] = system: Staphylococcus lugdunensis; experiment: Reduction of teicoplanin-tolerant Staphylococcus lugdunensis 111A91 isolate assessed as bacterial counts at 20 times MIC after 24 hrs by time-kill curve method; summary of the method: as §2
[9] = system: Staphylococcus lugdunensis; experiment: Ratio of MBC to MIC against vancomycin-tolerant Staphylococcus lugdunensis 111A53 isolate
Summary of the method: (§3)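 MBC/MIC by CLSI broth method, starting inoculum between 10^5 and 10^6 CFU/ml in Mueller-Hinton broth. Vancomycin and teicoplanin tested; S. aureus ATCC 25923 quality control included in each assay. Three separate assays, each ratio reported individually.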

[10] = system: Staphylococcus lugdunensis; experiment: Ratio of MBC to MIC against teicoplanin-tolerant Staphylococcus lugdunensis 111A91 isolate; summary of the method: as §3
[11] = system: Staphylococcus lugdunensis; experiment: Antibacterial activity against coagulase-negative Staphylococcus lugdunensis 111A53 isolate assessed as bacterial counts at 10 times MIC after 6 hrs; summary of the method: as §1
[12] = system: Staphylococcus lugdunensis; experiment: Antibacterial activity against coagulase-negative Staphylococcus lugdunensis 111A91 isolate assessed as bacterial counts at 10 times MIC after 6 hrs; summary of the method: as §1
[13] = system: Staphylococcus lugdunensis; experiment: Antibacterial activity against coagulase-negative Staphylococcus lugdunensis isolate assessed as bacterial counts at 10 times MIC after 6 hrs; summary of the method: as §1
[14] = system: Staphylococcus lugdunensis; experiment: Antibacterial activity against coagulase-negative Staphylococcus lugdunensis ATCC 49576 assessed as bacterial counts at 10 times MIC after 6 hrs; summary of the method: as §1
[15] = system: Staphylococcus lugdunensis; experiment: Antibacterial activity against coagulase-negative Staphylococcus lugdunensis 111A223 isolate assessed as bacterial counts at 10 times MIC after 6 hrs; summary of the method: as §1
[16] = system: Staphylococcus lugdunensis; experiment: Antibacterial activity against coagulase-negative Staphylococcus lugdunensis ATCC 43809 assessed as bacterial counts at 10 times MIC after 6 hrs; summary of the method: as §1
[17] = system: Staphylococcus lugdunensis; experiment: Antibacterial activity against coagulase-negative Staphylococcus lugdunensis 111A229 isolate assessed as bacterial counts at 10 times MIC after 6 hrs; summary of the method: as §1
Staphylococcus [18] = experiment: Antibacterial activity against coagulase-negative Staphylococcus assessed as bacterial counts at 10 times MIC after 24 hrs; summary of the method: as §1
[19] = system: Staphylococcus lugdunensis; experiment: Antibacterial activity against coagulase-negative Staphylococcus lugdunensis 111A53 isolate assessed as bacterial counts at 10 times MIC after 24 hrs; summary of the method: as §1
[20] = system: Staphylococcus lugdunensis; experiment: Antibacterial activity against coagulase-negative Staphylococcus lugdunensis 111A91 isolate assessed as bacterial counts at 10 times MIC after 24 hrs; summary of the method: as §1
[21] = system: Staphylococcus lugdunensis; experiment: Antibacterial activity against coagulase-negative Staphylococcus lugdunensis isolate assessed as bacterial counts at 10 times MIC after 24 hrs; summary of the method: as §1
[22] = system: Staphylococcus lugdunensis; experiment: Antibacterial activity against coagulase-negative Staphylococcus lugdunensis ATCC 49576 assessed as bacterial counts at 10 times MIC after 24 hrs; summary of the method: as §1
[23] = system: Staphylococcus lugdunensis; experiment: Antibacterial activity against coagulase-negative Staphylococcus lugdunensis 111A223 isolate assessed as bacterial counts at 10 times MIC after 24 hrs; summary of the method: as §1
[24] = system: Staphylococcus lugdunensis; experiment: Antibacterial activity against coagulase-negative Staphylococcus lugdunensis ATCC 43809 assessed as bacterial counts at 10 times MIC after 24 hrs; summary of the method: as §1
[25] = system: Staphylococcus lugdunensis; experiment: Antibacterial activity against coagulase-negative Staphylococcus lugdunensis 111A229 isolate assessed as bacterial counts at 10 times MIC after 24 hrs; summary of the method: as §1
[26] = system: Staphylococcus lugdunensis; experiment: Reduction of vancomycin-tolerant Staphylococcus lugdunensis 111A53 isolate assessed as bacterial counts at 5 times MIC after 6 hrs by time-kill curve method; summary of the method: as §2
[27] = system: Staphylococcus lugdunensis; experiment: Reduction of vancomycin-tolerant Staphylococcus lugdunensis 111A53 isolate assessed as bacterial counts at 10 times MIC after 6 hrs by time-kill curve method; summary of the method: as §2
[28] = system: Staphylococcus lugdunensis; experiment: Reduction of vancomycin-tolerant Staphylococcus lugdunensis 111A53 isolate assessed as bacterial counts at 20 times MIC after 6 hrs by time-kill curve method; summary of the method: as §2
[29] = system: Staphylococcus lugdunensis; experiment: Reduction of vancomycin-tolerant Staphylococcus lugdunensis 111A53 isolate assessed as bacterial counts at 5 times MIC after 24 hrs by time-kill curve method; summary of the method: as §2
[30] = system: Staphylococcus lugdunensis; experiment: Reduction of vancomycin-tolerant Staphylococcus lugdunensis 111A53 isolate assessed as bacterial counts at 10 times MIC after 24 hrs by time-kill curve method; summary of the method: as §2

**Q.** How did the deltalog10CFU/ml (Staphylococcus [1]) turn out when CN[C@H](CC(C)C)C(=O)N[C@H]1C(=O)N[C@@H](CC(N)=O)C(=O)N[C@H]2C(=O)N[C@H]3C(=O)N[C@H](C(=O)N[C@H](C(=O)O)c4cc(O)cc(O)c4-c4cc3ccc4O)[C@H](O)c3ccc(c(Cl)c3)Oc3cc2cc(c3O[C@@H]2O[C@H](CO)[C@@H](O)[C@H](O)[C@H]2O[C@H]2C[C@](C)(N)[C@H](O)[C@H](C)O2)Oc2ccc(cc2Cl)[C@H]1O [VANCOMYCIN] was run?
**A.** Its deltalog10CFU/ml is -2.98.

**Q.** And the log10CFU/ml [2]?
**A.** The log10CFU/ml was -1.74.

**Q.** And the log10CFU/ml [3]?
**A.** Its log10CFU/ml is -1.16.

**Q.** What about the log10CFU/ml [4] of the same compound?
**A.** Its log10CFU/ml is -0.31.

**Q.** And the log10CFU/ml [5]?
**A.** Its log10CFU/ml is -0.56.

**Q.** What about the log10CFU/ml [6] of the same compound?
**A.** The log10CFU/ml was -3.9.

**Q.** What about the log10CFU/ml [7] of the same compound?
**A.** Its log10CFU/ml is -3.53.

**Q.** And the log10CFU/ml [8]?
**A.** Its log10CFU/ml is -2.83.

**Q.** What about the Ratio [9] of the same compound?
**A.** The Ratio was 8.

**Q.** And the Ratio [10]?
**A.** Its Ratio is 64.

**Q.** And the deltalog10CFU/ml [11]?
**A.** Its deltalog10CFU/ml is -0.31.

**Q.** What about the deltalog10CFU/ml [12] of the same compound?
**A.** The deltalog10CFU/ml was -0.31.

**Q.** What about the deltalog10CFU/ml [13] of the same compound?
**A.** Its deltalog10CFU/ml is -1.17.

**Q.** And the deltalog10CFU/ml [14]?
**A.** Its deltalog10CFU/ml is -1.38.

**Q.** What about the deltalog10CFU/ml [15] of the same compound?
**A.** Its deltalog10CFU/ml is -0.67.

**Q.** And the deltalog10CFU/ml [16]?
**A.** The deltalog10CFU/ml was -0.21.

**Q.** And the deltalog10CFU/ml [17]?
**A.** Its deltalog10CFU/ml is -2.24.

**Q.** What about the deltalog10CFU/ml (Staphylococcus [18]) of the same compound?
**A.** Its deltalog10CFU/ml is -4.8.

**Q.** And the deltalog10CFU/ml [19]?
**A.** The deltalog10CFU/ml was -1.94.

**Q.** And the deltalog10CFU/ml [20]?
**A.** The deltalog10CFU/ml was -3.53.

**Q.** What about the deltalog10CFU/ml [21] of the same compound?
**A.** The deltalog10CFU/ml was -4.1.

**Q.** And the deltalog10CFU/ml [22]?
**A.** The deltalog10CFU/ml was -3.91.

**Q.** What about the deltalog10CFU/ml [23] of the same compound?
**A.** The deltalog10CFU/ml was -1.65.

**Q.** And the deltalog10CFU/ml [24]?
**A.** Its deltalog10CFU/ml is -2.18.

**Q.** And the deltalog10CFU/ml [25]?
**A.** Its deltalog10CFU/ml is -2.42.

**Q.** And the log10CFU/ml [26]?
**A.** The log10CFU/ml was -0.05.

**Q.** And the log10CFU/ml [27]?
**A.** The log10CFU/ml was -0.31.

**Q.** What about the log10CFU/ml [28] of the same compound?
**A.** The log10CFU/ml was -0.07.

**Q.** And the log10CFU/ml [29]?
**A.** Its log10CFU/ml is -1.72.

**Q.** What about the log10CFU/ml [30] of the same compound?
**A.** The log10CFU/ml was -1.94.
